Series [1] can be described thus: Neurotoxicity in ip dosed C57B/6 mouse after 30 mins by rotarod test. It counts as toxicity, organism-based. As to conditions: in vivo. An outline of the steps: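 Minimal neurotoxicity in mice was scored on the rotarod, 30 min after i.p. administration. TD50 was reported in mg/kg with a range in parentheses.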
For orientation: In the rotarod test animals must keep their balance on a rotating rod.

Series [2] concerns Mus musculus. Put plainly: Anticonvulsant activity in ip dosed C57B/6 mouse assessed as inhibition of maximal electroshock-induced seizures. It counts as functional. As to conditions: C57B/6, ip.
Series [3] concerns Mus musculus. Put plainly: Anticonvulsant activity in C57B/6 mouse assessed as inhibition of isoniazid-induced clonic seizures at 50 mg/kg, ip after 0.5 hrs relative to control. Format: functional. Further details: scale not given: the % may be the effect or the level left. Conditions: route intraperitoneal. In outline: (§1)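 Isoniazid-induced seizure model in mice. Isoniazid 250 mg/kg was given 30 min after i.p. test agent. Clonic seizures, tonic seizures and lethality were counted. Treated groups were compared with the control group.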

Series [4] deals with Mus musculus. Kind of series: Anticonvulsant activity in C57B/6 mouse assessed as inhibition of pentylenetetrazole-induced clonic seizures at 50 mg/kg, ip after 0.5 hrs relative to control. It counts as functional. As to conditions: dose 100 mg/kg; route intraperitoneal; in the assay text read “100 mg/kg” for “50 mg/kg”. Further details: scale not given: the % may be the effect or the level left. In outline: (§2)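 Seizures in mice were induced by pentylenetetrazole 85 mg/kg in saline, s.c., 30 min after i.p. test agent. Animals were caged singly and watched for 30 min. Clonic and tonic seizures and deaths were counted.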

Series [5] deals with Mus musculus. Put plainly: Anticonvulsant activity in C57B/6 mouse assessed as inhibition of strychnine-induced clonic seizures at 50 mg/kg, ip after 0.5 hrs relative to control. It counts as functional. Further details: scale not given: the % may be the effect or the level left. Conditions: route intraperitoneal. An outline of the steps: (§3)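 Strychnine chlorhydrate in saline (1.2 mg/kg) was injected s.c. into mice 30 min after i.p. test agent. Animals were caged singly and observed for 30 min. Seizure onset time, clonic and tonic seizure counts and lethality were recorded. Controls received vehicle only.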

Series [6] concerns Mus musculus. Kind of series: Anticonvulsant activity in C57B/6 mouse assessed as inhibition of strychnine-induced tonic seizures at 50 mg/kg, ip after 0.5 hrs relative to control. Format: functional. As to conditions: route intraperitoneal. The arrangement: scale not given: the % may be the effect or the level left. An outline of the steps:
as §3

Series [7] deals with Mus musculus. Kind of series: Anticonvulsant activity in C57B/6 mouse assessed as inhibition of isoniazid-induced tonic seizures at 50 mg/kg, ip after 0.5 hrs relative to control. Format: functional. The arrangement: scale not given: the % may be the effect or the level left. Conditions: route intraperitoneal. In outline: as §1
The subject of series [8] is Mus musculus. Put plainly: Toxicity in strychnine-induced seizure C57B/6 mouse model assessed as lethality at 50 mg/kg, ip after 0.5 hrs relative to control. Format: organism-based. The arrangement: dose 50 mg/kg, route intraperitoneal. Conditions: in vivo. An outline of the steps: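 Test agent given i.p.; controls received vehicle only. After 30 min, strychnine chlorhydrate 1.2 mg/kg in saline was injected s.c. Mice were caged individually and observed 30 min, recording seizure onset time, clonic and tonic seizure numbers and lethality.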

In series [9] the test system is Mus musculus. Kind of series: Toxicity in isoniazid-induced seizure C57B/6 mouse model assessed as lethality at 50 mg/kg, ip after 0.5 hrs relative to control. The arrangement: dose 50 mg/kg, route intraperitoneal. As to conditions: in vivo. It counts as organism-based. In outline:
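Mice received the test agent i.p., then isoniazid 250 mg/kg 30 min later. Clonic seizures, tonic seizures and lethality were recorded, and treated groups were compared with a control group.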

For series [10], the system named is Mus musculus. Kind of series: Anticonvulsant activity in C57B/6 mouse assessed as inhibition of pentylenetetrazole-induced tonic seizures at 50 mg/kg, ip after 0.5 hrs relative to control. Format: functional. Further details: scale not given: the % may be the effect or the level left. As to conditions: route intraperitoneal. An outline of the steps: as §2
Series [11] is filed under the species Mus musculus. Put plainly: Protective index, ratio of TD50 for C57B/6 mouse by rotarod test to ED50 for C57BL/6 mouse by MES test. Format: functional.

In general, TD50 refers to the 50% point of the dose-response relation for the toxic effect studied. Consider `O=C1COc2cc(NCc3ccc(Cl)cc3)ccc2N1`, for which the TD50 at 0.5 h in series [1] was > 300 mg/kg.

Broadly, the ED50 is the dose at which the effect has come halfway, by size or by number of responders. In the case of `O=C1COc2ccccc2N1`, the TD50 at 0.5 h in [1] was > 300 mg/kg. Besides, the ED50 in series [2] is 300 mg/kg.

As to `CCOc1ccc(CNc2ccc3c(c2)OCC(=O)N3)cc1`, the TD50 at 0.5 h in series [1] was > 300 mg/kg.

For the compound `O=C1COc2cc(NCc3ccccc3F)ccc2N1`, the TD50 at 0.5 h in series [1] turned out to be 183 mg/kg.

As to `O=C1COc2cc(NCc3ccccc3)ccc2N1`, in [1], the TD50 at 0.5 h stood at 182 mg/kg.

As for `O=C1COc2cc(NCc3ccccc3Cl)ccc2N1`, the TD50 at 0.5 h in [1] is > 300 mg/kg.

`O=C1COc2cc(NCc3cccc(F)c3)ccc2N1` registered a TD50 at 0.5 h in series [1] of 228 mg/kg.

Consider `O=C1COc2cc(NCc3ccc(F)cc3)ccc2N1`, for which the TD50 at 0.5 h in series [1] is 228 mg/kg.

Consider `O=C1COc2cc(NCc3ccc(Br)cc3)ccc2N1`, for which the TD50 at 0.5 h in [1] is > 300 mg/kg.

Consider `NC(=O)N1c2ccccc2C=Cc2ccccc21` [CARBAMAZEPINE], for which the Activity came to 10% in series [3]; 100% in series [4]; 40% in series [5]; 30% in series [6]; 10% in series [7]; 0% in series [8]. Further, the Activity came to 0% in series [9] and 20% in series [10]. In [1], the TD50 at 0.5 h is 74.4 mg/kg. Also, the ED50 in [2] is 9.2 mg/kg.

For the compound `Cc1ccc(CNc2ccc3c(c2)OCC(=O)N3)cc1`, the TD50 at 0.5 h in [1] was > 300 mg/kg.

As to `CN(Cc1ccc(F)cc1)c1ccc2c(c1)OCC(=O)N2C`, in series [1], the TD50 at 0.5 h is > 300 mg/kg.

In the case of `O=C1COc2cc(NCc3ccc4c(c3)OCO4)ccc2N1`, in [1], the TD50 at 0.5 h is > 300 mg/kg. Moreover, in [11], the Ratio is >4.7. In series [2], the ED50 was 63.4 mg/kg.

Source of the values: ChEMBL document CHEMBL1156692, “Synthesis of novel 7-benzylamino-2H-1,4-benzoxazin-3(4H)-ones as anticonvulsant agents” (Eur J Med Chem, 2008).
